Laboratory results published in ChEMBL document CHEMBL4813921, “Optimization of WZ4003 as NUAK inhibitors against human colorectal cancer” (Eur J Med Chem, 2021).
The source made the active and inactive calls. The calls are words filed in the database; no cut-off is given here.

Columns and labels:
[1] = biological target: T1, NUAK family SNF1-like kinase 2 (Homo sapiens) (UniProt Q9H093); experiment: Inhibition of NUAK2 (unknown origin) at 10 uM using CHKtide as substrate in presence of ATP measured after 60 mins by ADP-Glo assay
T1 sequence (whole entry): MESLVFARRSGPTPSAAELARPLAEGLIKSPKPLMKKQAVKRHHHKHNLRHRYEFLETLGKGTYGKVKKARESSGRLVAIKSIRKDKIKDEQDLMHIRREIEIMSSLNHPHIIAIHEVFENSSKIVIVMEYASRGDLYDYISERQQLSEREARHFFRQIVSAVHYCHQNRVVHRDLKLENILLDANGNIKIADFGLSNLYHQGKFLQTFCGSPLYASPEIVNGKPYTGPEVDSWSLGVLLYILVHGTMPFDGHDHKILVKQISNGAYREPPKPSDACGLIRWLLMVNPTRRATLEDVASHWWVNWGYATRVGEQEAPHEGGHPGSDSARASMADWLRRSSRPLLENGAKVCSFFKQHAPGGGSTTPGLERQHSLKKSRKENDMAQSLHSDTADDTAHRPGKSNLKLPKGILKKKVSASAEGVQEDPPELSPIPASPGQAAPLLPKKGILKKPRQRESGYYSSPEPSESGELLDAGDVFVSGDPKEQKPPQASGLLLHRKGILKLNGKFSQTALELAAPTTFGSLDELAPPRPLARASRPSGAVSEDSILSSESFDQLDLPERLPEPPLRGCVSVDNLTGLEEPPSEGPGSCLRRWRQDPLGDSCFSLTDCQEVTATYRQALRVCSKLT

[2] = biological target: T2, NUAK family SNF1-like kinase 1 (Homo sapiens) (UniProt O60285); experiment: Inhibition of NUAK1 (unknown origin) at 10 uM using CHKtide as substrate in presence of ATP measured after 60 mins by ADP-Glo assay
T2 sequence (whole entry): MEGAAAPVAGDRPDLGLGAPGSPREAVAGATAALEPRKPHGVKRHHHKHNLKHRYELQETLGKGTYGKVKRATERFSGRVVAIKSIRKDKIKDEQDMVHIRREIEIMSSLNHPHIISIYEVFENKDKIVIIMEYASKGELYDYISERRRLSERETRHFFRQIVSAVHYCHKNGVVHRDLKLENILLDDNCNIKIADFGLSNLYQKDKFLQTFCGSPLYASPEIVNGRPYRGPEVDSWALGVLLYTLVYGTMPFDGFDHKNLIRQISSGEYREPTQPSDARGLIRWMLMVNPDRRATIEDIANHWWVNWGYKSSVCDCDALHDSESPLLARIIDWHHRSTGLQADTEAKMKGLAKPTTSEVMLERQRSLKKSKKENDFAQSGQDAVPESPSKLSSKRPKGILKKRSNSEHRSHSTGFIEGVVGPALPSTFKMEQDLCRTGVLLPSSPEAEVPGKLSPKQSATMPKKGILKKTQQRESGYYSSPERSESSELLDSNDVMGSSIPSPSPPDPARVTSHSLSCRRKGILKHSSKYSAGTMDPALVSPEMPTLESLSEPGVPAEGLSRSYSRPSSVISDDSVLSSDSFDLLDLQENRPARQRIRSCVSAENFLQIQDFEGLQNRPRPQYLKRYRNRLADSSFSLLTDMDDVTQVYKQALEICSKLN

U2OS [3] = experiment: Antiproliferative activity against human U2OS cells assessed as reduction in cell viability at 10 uM measured after 1 to 5 days by MTT assay; type: functional; details: time 1-5 day
Outline: (§1)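 MTT viability read daily over 1–5 days of exposure to 10 μM compound; mean ± SD, n = 3.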

SW480 [4] = experiment: Induction of apoptosis in human SW480 cells assessed as viable cells at 10 uM measured after 48 hrs by Annexin V-FITC/PI staining based flow cytometry method (reference value: 93.2%); type: functional; details: read-out: Activity
U2OS [5] = experiment: Induction of apoptosis in human U2OS cells assessed as necrotic cells at 10 uM measured after 48 hrs by Annexin V-FITC/PI staining based flow cytometry method (reference value: 0.4%); type: functional
HCT-116 [6] = experiment: Induction of apoptosis in human HCT-116 cells assessed as late apoptotic cells at 10 uM measured after 48 hrs by Annexin V-FITC/PI staining based flow cytometry method (reference value: 1.6%); type: functional
U2OS [7] = experiment: Induction of apoptosis in human U2OS cells assessed as early apoptotic cells at 10 uM measured after 48 hrs by Annexin V-FITC/PI staining based flow cytometry method (reference value: 2.8%); type: functional
U2OS [8] = experiment: Antiproliferative activity against human U2OS cells at 2.5 to 10 uM measured after 48 hrs by EdU staining based assay; type: functional, cell-based; details: dose 2.5-10 µM
Outline: (§2)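 Cells exposed to a range of compound concentrations for 48 h, then EdU click-chemistry staining with DAPI counterstain. Confocal high-content imaging; DAPI-positive nuclei counted as total and EdU-positive as proliferating.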

HCT-116 [9] = experiment: Induction of apoptosis in human HCT-116 cells assessed as early apoptotic cells at 10 uM measured after 48 hrs by Annexin V-FITC/PI staining based flow cytometry method (reference value: 0.8%); type: functional
SW480 [10] = experiment: Induction of apoptosis in human SW480 cells assessed as late apoptotic cells at 10 uM measured after 48 hrs by Annexin V-FITC/PI staining based flow cytometry method (reference value: 2.8%); type: functional
SW480 [11] = experiment: Antiproliferative activity against human SW480 cells assessed as reduction in cell viability at 10 uM measured after 1 to 5 days by MTT assay relative to control; type: functional, cell-based; details: time 1-5 day; outline: as §1
HCT-116 [12] = experiment: Antiproliferative activity against human HCT-116 cells at 2.5 to 10 uM measured after 48 hrs by EdU staining based assay; type: functional, cell-based; details: dose 2.5-10 µM; outline: as §2
HCT-116 [13] = experiment: Antiproliferative activity against human HCT-116 cells assessed as reduction in cell viability at 10 uM measured after 1 to 5 days by MTT assay relative to control; type: functional, cell-based; details: time 1-5 day; outline: as §1
HCT-116 [14] = experiment: Induction of apoptosis in human HCT-116 cells assessed as viable cells at 10 uM measured after 48 hrs by Annexin V-FITC/PI staining based flow cytometry method (reference value: 95.4%); type: functional; details: read-out: Activity
SW480 [15] = experiment: Induction of apoptosis in human SW480 cells assessed as early apoptotic cells at 10 uM measured after 48 hrs by Annexin V-FITC/PI staining based flow cytometry method (reference value: 2.6%); type: functional
SW480 [16] = experiment: Antiproliferative activity against human SW480 cells at 2.5 to 10 uM measured after 48 hrs by EdU staining based assay; type: functional, cell-based; details: dose 2.5-10 µM; outline: as §2
SW480 [17] = experiment: Induction of apoptosis in human SW480 cells assessed as necrotic cells at 10 uM measured after 48 hrs by Annexin V-FITC/PI staining based flow cytometry method (reference value: 1.4%); type: functional
U2OS [18] = experiment: Induction of apoptosis in human U2OS cells assessed as viable cells at 10 uM measured after 48 hrs by Annexin V-FITC/PI staining based flow cytometry method (reference value: 95.5%); type: functional; details: read-out: Activity
U2OS [19] = experiment: Induction of apoptosis in human U2OS cells assessed as late apoptotic cells at 10 uM measured after 48 hrs by Annexin V-FITC/PI staining based flow cytometry method (reference value: 1.3%); type: functional
HCT-116 [20] = experiment: Induction of apoptosis in human HCT-116 cells assessed as necrotic cells at 10 uM measured after 48 hrs by Annexin V-FITC/PI staining based flow cytometry method (reference value: 2.2%); type: functional

Structure (SMILES) | inhibition [1] | inhibition [2] | inhibition at 10 µM (U2OS [3]) | other results
CCC(=O)Nc1cccc(Oc2nc(Nc3ccc(N4CCCC4)cc3OC)ncc2Cl)c1 | inactive | 25.8% | 18.5% | 
CCC(=O)Nc1cccc(Oc2nc(Nc3ccc(N4CCCC4)cc3)ncc2Cl)c1 | inactive | inactive | 38.5% | 
CCC(=O)Nc1cccc(Oc2nc(Nc3ccc(N4CCN(C)CC4)cc3Cl)ncc2Cl)c1 | 69.1% | 71.5% | 34.8% | 
CCC(=O)Nc1cccc(Oc2nc(Nc3ccc(N4CCC(C)CC4)cc3)ncc2Cl)c1 | 24.8% | 13.4% | 44.2% | 
CCC(=O)Nc1cccc(Oc2nc(Nc3ccc(N4CCCCC4)cc3)ncc2Cl)c1 | 72.3% | 86% | 48.4% | 
CCC(=O)Nc1cccc(Oc2nc(Nc3ccc(N4CCC(OC)CC4)cc3OC)ncc2Cl)c1 | inactive | 5.08% | 10.8% | 
CCC(=O)Nc1cccc(Oc2ccnc(Nc3ccc(N4CCN(C)CC4)cc3)n2)c1 | 48.8% | 85.6% | 24% | 
CCC(=O)Nc1cccc(Oc2nc(Nc3ccc(N4CCOCC4)cc3OC)ncc2Cl)c1 | 8.45% | 65.6% | 9.7% | 
CCC(=O)Nc1cccc(Oc2nc(Nc3ccc(N4CCC(OC)CC4)cc3)ncc2Cl)c1 | 53.4% | 86.5% | 48.7% | 
CCCN(CCC)c1ccc(Nc2ncc(Cl)c(Oc3cccc(NC(=O)CC)c3)n2)cc1 | inactive | 9.3% | 23.9% | 
CCC(=O)Nc1cccc(Oc2nc(Nc3ccc(N4CCCCC4)cc3OC)ncc2Cl)c1 | inactive | 13.9% | 12.9% | 
CCC(=O)Nc1cccc(Oc2nc(Nc3ccc(N4CCN(C)CC4)cc3OC)ncc2Cl)c1 | 84.8% | 85.8% | 47.3% | viability at 10 µM (SW480 [4]): 94.5%; Activity (U2OS [5]): 0.4%; Activity (HCT-116 [6]): 13.7%; Activity (U2OS [7]): 6.2%; Activity (U2OS [8]): Active; Activity (HCT-116 [9]): 2.9%; Activity (SW480 [10]): 2.7%; Activity (SW480 [11]): Active; Activity (HCT-116 [12]): Active; Activity (HCT-116 [13]): Active; viability at 10 µM (HCT-116 [14]): 80.2%; Activity (SW480 [15]): 2%; Activity (SW480 [16]): Active; Activity (SW480 [17]): 0.8%; viability at 10 µM (U2OS [18]): 90.8%; Activity (U2OS [19]): 2.6%; Activity (HCT-116 [20]): 3.2%
CCC(=O)Nc1cccc(Oc2nc(Nc3ccc(N(C)C)cc3OC)ncc2Cl)c1 | 15% | 80.6% | 4.83% | 
CCC(=O)Nc1cccc(Oc2nc(Nc3ccc(N4CCC(C)CC4)cc3OC)ncc2Cl)c1 | inactive | 9.2% | 20.9% | 
CCC(=O)Nc1cccc(Oc2nc(Nc3ccc(N(CC)CC)cc3)ncc2Cl)c1 | 21.2% | 54.4% | 38.8% | 
Cc1nc(Nc2cnn(C3CCNCC3)c2)nc2c1N(C)C(=O)c1cc3ccccc3cc1N2C | 15.6% | 78.3% | 38.6% | 
CCC(=O)Nc1cccc(Oc2nc(Nc3ccc(N4CCOCC4)cc3)ncc2Cl)c1 | 43.5% | 70.9% | 61.3% | 
CCC(=O)Nc1cccc(Oc2nc(Nc3ccc(N(C)C)cc3)ncc2Cl)c1 | 31.7% | 72.6% | 60.3% | 
CCCN(CCC)c1ccc(Nc2ncc(Cl)c(Oc3cccc(NC(=O)CC)c3)n2)c(OC)c1 | inactive | inactive | 33.8% | 
CCC(=O)Nc1cccc(Oc2nc(Nc3ccc(N(CC)CC)cc3OC)ncc2Cl)c1 | inactive | 10.8% | 8.69% | 
